According to PMC2606940 (The Journal of General Physiology, 2009):
Residue numbers refer to the chain shown, from its start. Where two headings read alike, the source gives them in different places.

Key:
Type in all cases: cell-based
CLC-0 E166K mutant = biological target: T1, CLC-0 E166K mutant (Torpedo marmorata, UniProt P21564, C212S/E166K); conditions: for IC50: read-out: Apparent affinity (K1/2)
T1 sequence (P21564 1-805 E166K/C212S): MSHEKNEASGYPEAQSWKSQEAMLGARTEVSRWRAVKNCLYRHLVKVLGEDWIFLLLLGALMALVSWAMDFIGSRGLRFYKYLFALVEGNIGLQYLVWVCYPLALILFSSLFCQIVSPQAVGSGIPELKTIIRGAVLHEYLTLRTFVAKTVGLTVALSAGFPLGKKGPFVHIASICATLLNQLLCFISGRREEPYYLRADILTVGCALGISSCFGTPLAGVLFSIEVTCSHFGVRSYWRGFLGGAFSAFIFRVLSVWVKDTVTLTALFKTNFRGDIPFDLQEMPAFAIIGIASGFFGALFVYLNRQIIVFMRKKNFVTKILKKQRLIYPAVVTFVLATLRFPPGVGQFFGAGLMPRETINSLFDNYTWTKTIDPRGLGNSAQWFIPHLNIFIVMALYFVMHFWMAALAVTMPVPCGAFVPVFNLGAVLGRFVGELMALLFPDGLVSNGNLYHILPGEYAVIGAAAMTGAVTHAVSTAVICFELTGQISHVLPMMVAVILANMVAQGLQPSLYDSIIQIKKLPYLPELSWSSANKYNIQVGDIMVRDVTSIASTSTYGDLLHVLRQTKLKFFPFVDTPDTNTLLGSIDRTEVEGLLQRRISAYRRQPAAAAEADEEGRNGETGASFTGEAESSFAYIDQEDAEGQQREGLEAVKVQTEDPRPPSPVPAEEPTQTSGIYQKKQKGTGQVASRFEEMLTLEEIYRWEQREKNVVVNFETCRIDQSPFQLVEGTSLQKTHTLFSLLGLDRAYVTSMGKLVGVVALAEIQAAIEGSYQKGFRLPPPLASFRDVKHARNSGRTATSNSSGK
In short: (§1)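 CLC-0 mutants in the C212S background were transfected into HEK293 cells with lipofectamine and recorded 1–3 d later as excised inside-out patches. Both sides held 130 mM NaCl, 5 mM MgCl2, 10 mM HEPES and 1 mM EGTA, pH 7.4. CPA was perfused continuously onto the cytoplasmic face. Steady-state current over the last 10 ms was normalized to bracketing blocker-free controls and fitted to a Langmuir function for K1/2. Values are mean ± SEM of ~4–6 patches.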

CLC-0 E166L mutant = biological target: T2, CLC-0 E166L mutant (Torpedo marmorata, UniProt P21564, C212S/E166L); conditions: for IC50: read-out: Apparent affinity (K1/2)
T2 sequence (P21564 1-805 E166L/C212S): T1 sequence (P21564 1-805 E166K/C212S) with K166L
In short: as §1

CLC-0 E166W mutant = biological target: T3, CLC-0 E166W mutant (Torpedo marmorata, UniProt P21564, C212S/E166W); conditions: read-out: Apparent affinity (K1/2)
T3 sequence (P21564 1-805 E166W/C212S): T1 sequence (P21564 1-805 E166K/C212S) with K166W
In short: as §1

Structure (SMILES)	block of current (CLC-0 E166K mutant; 0.3 mM CPA, −160 mV)	IC50 (CLC-0 E166K mutant; −80 mV)	IC50 (CLC-0 E166K mutant; −100 mV)	IC50 (CLC-0 E166K mutant; −120 mV)	IC50 (CLC-0 E166K mutant; −140 mV)	IC50 (CLC-0 E166K mutant; −160 mV)	block of current (CLC-0 E166L mutant; 0.3 mM CPA, −160 mV)	IC50 (CLC-0 E166L mutant; −40 mV)	IC50 (CLC-0 E166L mutant; −60 mV)	IC50 (CLC-0 E166L mutant; −80 mV)	IC50 (CLC-0 E166L mutant; −100 mV)	IC50 (CLC-0 E166L mutant; −120 mV)	IC50 (CLC-0 E166L mutant; −140 mV)	IC50 (CLC-0 E166L mutant; −160 mV)	IC50 (CLC-0 E166W mutant; −60 mV)	IC50 (CLC-0 E166W mutant; −80 mV)	IC50 (CLC-0 E166W mutant; −100 mV)	IC50 (CLC-0 E166W mutant; −120 mV)	IC50 (CLC-0 E166W mutant; −140 mV)	IC50 (CLC-0 E166W mutant; −160 mV)
O=C(O)COc1ccc(Cl)cc1 [CPA, p-chlorophenoxy acetate]	~10%	21.3 ± 0.9 mM	15.6 ± 0.7 mM	11.3 ± 0.5 mM	7.99 ± 0.35 mM	5.62 ± 0.27 mM	~60%	4.64 ± 0.19 mM	2.61 ± 0.08 mM	1.46 ± 0.03 mM	0.8 ± 0.02 mM	0.47 ± 0.01 mM	0.28 ± 0.01 mM	0.18 ± 0.01 mM	13.2 ± 2.1 mM	6.66 ± 0.98 mM	3.49 ± 0.41 mM	1.86 ± 0.22 mM	0.97 ± 0.13 mM	0.55 ± 0.07 mM
CCCCCCCC(=O)O [octanoate]	–	29.2 ± 0.53 mM	21.6 ± 0.54 mM	15.4 ± 0.5 mM	10.6 ± 0.45 mM	7.24 ± 0.33 mM	–	0.342 ± 0.053 mM	0.192 ± 0.022 mM	0.106 ± 0.01 mM	0.057 ± 0.005 mM	0.032 ± 0.003 mM	0.018 ± 0.002 mM	0.011 ± 0.001 mM	–	19.2 ± 3.3 mM	13 ± 2 mM	8.6 ± 1.3 mM	5.53 ± 0.87 mM	3.5 ± 0.59 mM
